Screening results (PubChem)
RGS4 block = human RGS4 inhibition; HEK293 M3R/RGS4 inducible, Fluo-4 calcium flux; active compounds read high; triggered by carbachol at its EC20; B-score at 10 µM; 310,000 compounds, 0.45% hits;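 active = B-score, a plate-corrected calcium signal, over three deviations above library mean, with baseline fluorescence within five deviations of library mean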;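 note: RGS4 expression induced by doxycycline in cells with stable M3 receptor; B-score is computed from the integrated fluorescence ratio over baseline after carbachol; higher B-score means a larger calcium signal and so more RGS4 inhibition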
Target sequence (P49798 whole entry, looked up): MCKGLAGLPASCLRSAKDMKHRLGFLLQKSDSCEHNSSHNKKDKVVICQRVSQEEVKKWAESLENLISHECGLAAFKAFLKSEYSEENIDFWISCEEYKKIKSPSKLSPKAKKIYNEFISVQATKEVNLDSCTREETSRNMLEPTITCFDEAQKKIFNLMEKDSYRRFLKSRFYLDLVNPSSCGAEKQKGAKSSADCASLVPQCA
RGS4 act = RGS4 potentiation or activation. HEK293 M3R/inducible RGS4, carbachol calcium flux Fluo4; active compounds read low. 310,000 compounds, 0.92% hits. B-score at 10 µM. AID 463111;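 active = B-score of the integrated calcium signal more than 4 SD below the library mean, with starting fluorescence not abnormally high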;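 note: negative B-score means reduced calcium response which marks RGS4 activation or potentiation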
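Detection: kinetic calcium fluorescence imaging with Fluo4-AM dye, 2 µM / Material: HEK293 cells with stable M3R and inducible RGS4 / Schedule: recording 10 s baseline at 1 Hz, 100 s post-agonist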
MrgX1 ag = human MrgX1 receptor agonism, primary screen; AID 588627; 310,000 compounds, 0.44% hits; MrgX1-HEK293 cells, Fluo-4 calcium fluorescence, agonist mode; active compounds read high; B-score at 10 µM; Q96LB2;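 active = calcium response B-score plate-corrected fluorescence ratio at least 3 library SD, with starting fluorescence B-score inside 5 SD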
Target sequence (Q96LB2 whole entry, looked up): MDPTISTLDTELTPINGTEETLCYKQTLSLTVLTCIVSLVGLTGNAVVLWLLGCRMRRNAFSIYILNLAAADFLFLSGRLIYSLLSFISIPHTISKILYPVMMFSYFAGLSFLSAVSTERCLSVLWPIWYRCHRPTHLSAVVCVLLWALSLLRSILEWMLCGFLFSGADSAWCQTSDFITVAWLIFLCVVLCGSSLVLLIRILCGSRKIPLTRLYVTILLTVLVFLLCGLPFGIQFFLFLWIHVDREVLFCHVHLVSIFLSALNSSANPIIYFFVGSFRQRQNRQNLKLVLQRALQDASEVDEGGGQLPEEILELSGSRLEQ
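Assay system: MrgX1-expressing HEK293 cells / Amount: fifteen thousand cells per well / Doses: test compound in the initial addition of three / Timing: cells plated overnight, dye loaded 0.5 h 37 °C, 0.5 h room temperature / Technique: kinetic calcium dye fluorescence, Fluo-4 NW / Control set: positive and negative controls per plate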
MrgX1 allo act = human MrgX1 positive allosteric modulation, primary screen. Q96LB2. MrgX1-HEK293, Fluo-4 calcium flux, FDSS; active compounds read high. B-score at 10 µM. 310,000 compounds, 0.63% hits. AID 588675;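 active = plate-corrected calcium response at least 3 library SD above typical, normal starting fluorescence, not activating the receptor alone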;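 note: compound read alongside a low EC10 to EC30 dose of BAM8-22 agonist; peak minus trough fluorescence over baseline measured at the second addition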
MrgX1 antag = antagonists of human MrgX1 receptor | AID 588676 | Q96LB2 | MRGX1-HEK293 calcium flux, Fluo-4, BAM8-22 antagonism; active compounds read low | 310,000 compounds, 1.3% hits | B-score at 10 µM;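 active = calcium-response B-score plate-corrected more than 3 library SD below zero, starting fluorescence within 5 deviations, no agonist response on first addition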;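 note: peak minus trough fluorescence over baseline after final BAM8-22 challenge near maximal dose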
The depositor's hits bear a star; i = inactive; . = not tested or not shown. Most compounds without a hit are left out; they make up all but 3.5% or so of the library.

SMILES	RGS4 block	RGS4 act	MrgX1 ag	MrgX1 allo act	MrgX1 antag
CC(=O)Nc1ccc(NC(=O)C(C)OC(=O)CCCOc2ccc(Cl)cc2C)cc1 (stereo not drawn)	i	i	i	i	-7.84*
Nc1sc(-c2ccccc2)n[n+]1Cc1cccc2cccnc12	i	-7.14*	i	i	-4.71*
CN(C)/C=C/C(=O)c1ccc(N2CCN(c3ncc(C(F)(F)F)cc3Cl)CC2)cc1	i	i	i	i	i
CCOC(=O)c1c(NC(=O)c2nn(CC)cc2Br)sc2c1CCCCC2	i	-6.97*	i	i	i
O=c1c2c(-c3ccccc3)csc2ncn1/N=C/c1ccc(O)c([N+](=O)[O-])c1	i	i	i	i	i
O=C(Nc1ccc2nc3n(c(=O)c2c1)CCCCC3)c1cc([N+](=O)[O-])ccc1F	i	i	i	i	i
CNC(=O)c1cc2cc(OC)ccc2oc1=O	i	i	i	i	i
Cc1ccc(C(C)(C)C)cc1S(=O)(=O)Nc1cccc(S(=O)(=O)NC2=NCCC2)c1	i	i	i	i	i
OCCC1CN(Cc2nc(-c3ccccc3)cs2)CCN1C1CCCC1 (stereo not drawn)	i	-7.18*	i	i	i
N/C(=N\OC(=O)C1CCCCC1)c1ccc(Br)cc1	i	i	i	i	i
O=C(CN1CCCC1)N1CCCc2ccccc21	i	i	i	i	i
Cc1nnc(N/N=C/c2ccc(Br)cc2)n1N	i	i	i	18.1*	i
COc1ccc(CNC(=O)COC(=O)CC2CCCC2)cc1	i	i	i	i	i
CCc1nnc(NC(=O)CCN2C(=O)C3CCCCC3C2=O)s1 (stereo not drawn)	i	i	i	i	i
CC(C)N(C(=S)Nc1cccc(C(F)(F)F)c1)C(C)c1ccccn1 (stereo not drawn)	i	i	i	i	-9.46*
COc1ccc(NC(=O)/C=C/C(=O)O)c([N+](=O)[O-])c1	i	i	i	13.5*	i
CCC(=O)Nc1ccc2c(c1)nc1n2CCN(CCOC)C1	i	i	i	i	i
O=C1Nc2ccc(Br)cc2C12NNc1ccccc1O2 (stereo not drawn)	i	i	i	i	i
Fc1cccc(F)c1-n1c(CN2CCCC2)csc1=S	i	i	i	i	-5.12*
O=C(CC1CCCCC1)NC1CCCC1	i	i	i	i	i
O=C1CCC(/C=C/c2ccccc2)=NN1Cc1ccccc1	i	i	i	10.2*	i
COC(=O)c1ccc(/C=N/NC(=O)CC(=O)NCc2cccnc2)cc1	i	i	i	i	i
CC(C)(C)C(=O)NCCCc1nc2ccccc2n1CCCOc1ccc(Cl)cc1	i	i	i	i	-5.09*
COc1cc(C(=O)N/N=C/c2ccc(OC(=O)c3ccccc3Cl)c(OC)c2)ccc1O	i	-9.9*	i	i	-4.65*
CC1=C/C(=N\OS(=O)(=O)c2ccccc2)C(C(C)C)=CC1=O	.	.	i	i	-4.55*
SMILES	RGS4 block	RGS4 act	MrgX1 ag	MrgX1 allo act	MrgX1 antag
CCN1CCSc2ccc(C(=O)NCc3ccc(OC(C)C)cc3)cc21	i	i	i	i	i
CCn1ccnc1[C@@H]1C[C@H]2CN(c3ccccc3OC)C(=O)[C@]23CCCN13	i	i	i	i	i
CC1(C)Oc2ccc3ccc(=O)oc3c2/C(=C/NC2CCCCC2)C1=O	i	-7.01*	i	i	i
CCOc1cc(N2CCOCC2)c(OCC)cc1NC(=O)COC(=O)COc1cc(C)cc(C)c1	i	i	i	i	i
CC(CCCN(C)C)C(Cc1ccccc1)c1ccccc1 (stereo not drawn)	i	-7.81*	i	i	i
COc1ccc(S(=O)(=O)N2CCN(C(=O)c3cc(-c4ccc(Br)cc4)n[nH]3)CC2)cc1OC	i	-7.05*	i	i	i
O=C(NC1CCCCC1)C(c1ccccn1)N(C(=O)Cc1cccs1)c1ccc(Cl)cc1 (stereo not drawn)	i	i	36.7*	i	i
Cc1ccoc1C(=O)NCCNc1ccc(Cl)cc1[N+](=O)[O-]	i	i	i	i	-5.09*
COc1ccc(/C=C2/C(=N)N3N=C(CC(=O)N4CCCC4)SC3=NC2=O)cc1	i	i	34.5*	i	i
CCOc1ccccc1N(CC(=O)N1CCC(C)CC1)S(=O)(=O)c1ccc(C)cc1	i	i	i	i	i
CCOc1cccc2sc(N(CCCN(C)C)C(=O)c3ccc(S(=O)(=O)N(CC)Cc4ccccc4)cc3)nc12	i	-7.66*	i	i	i
COc1cc(/C=N/NC(N)=S)ccc1OCC(=O)Nc1ccc(C)cc1	i	i	i	i	-5.52*
CCN(CC)CCN(C(=O)c1ccc2c(c1)CCCC2)c1nc2ccc(C)cc2s1	i	i	i	i	i
Fc1cccc(Cl)c1CNC(c1ccccc1)c1ccccc1	i	-7.05*	i	i	i
O=C(Nc1cccnc1)c1ccc2nc(-c3ccccc3)c(-c3ccccc3)nc2c1	i	-9.76*	i	i	i
Cc1ccc(SC(C)C(=O)N2CCC(C(N)=O)CC2)cc1 (stereo not drawn)	i	i	i	i	i
COc1ccc([C@H]2[C@H](C(=O)C(C)(C)C)N3N=Cc4ccccc4C3C23C(=O)OC(C)(C)OC3=O)cc1 (stereo partly drawn)	i	i	i	i	-6.13*
CCn1c(-c2ccccc2Cl)nn(CC(=O)NCCc2ccccc2)c1=S	i	i	i	12.1*	i
CCOc1ccc(/C=C/C(=O)c2c(O)cc(C)oc2=O)cc1	i	i	i	i	i
COc1ccc(-n2c(=O)c3c(C)c(C)sc3n(Cc3ccc(F)cc3)c2=O)c(OC)c1	i	i	i	i	i
S=C(Nc1ccc(N2CCOCC2)cc1)Nc1ccc2nc(-c3ccco3)c(-c3ccco3)nc2c1	i	-7.04*	i	i	i
CCOc1ccc(C(=O)OCn2nnc3ccccc3c2=O)cc1OC	i	i	i	i	-7.6*
Cc1ccc(-c2ccnc3nc(-n4cccc4)nn23)o1	i	i	i	i	i
S=C1N(c2ccccc2)C(c2ccc(Cl)cc2)N2CCCN12 (stereo not drawn)	i	-7.24*	i	i	i
CCc1ccc(Nc2n[n+](-c3ccccc3)c(/C=C/c3ccccc3)s2)cc1	i	i	i	7.42*	i
O=C(CNC(=O)c1ccc2c(=O)n3c(nc2c1)CCC3)Nc1ccc(F)c(F)c1	i	i	i	i	i
O=C1N/C(=C/c2ccc(N3CCOCC3)o2)C(=O)N1c1ccccc1	.	.	i	i	i
